*1 amine or outer side, *2 acyl side, *3 side chain or, on linkers, in order; H or OH if unused. Where a SMILES comes first, the peptide text is derived from it. Bridges are numbered along the chain shown (N, C = ends). [ ]: non-standard residue; d: D form. X1 = O=C(CC[C@H](N[*:1])C(=O)[*:2])CN[*:3]; X4 = O=C([C@@H](N[*:1])C(O)c1ccccc1)[*:2]; X5 = O=C(CN[*:3])C[C@H](N[*:1])C(=O)[*:2]; pY = N[C@@H](Cc1ccc(OP(=O)(O)O)cc1)C(=O)O; hPhe = N[C@@H](CCc1ccccc1)C(=O)O; Tic = O=C(O)[C@@H]1Cc2ccccc2CN1; Nle = CCCC[C@H](N)C(=O)O; CO = O=C([*:1])[*:2]

Test [1] has as its target T1, Tyrosine-protein phosphatase non-receptor type 6 (Homo sapiens, UniProt P29350). Nature of the test: Dissociation constant for the interaction with the GST-N-SH2 domain of SHP-1; nb is no binding. The method, boiled down:
(§1)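 SPR at room temperature in 10 mM Hepes pH 7.4, 150 mM NaCl, 3.4 mM EDTA, 0.005% Tween20. Biotinylated peptides captured on the chip to 20-40 RU. FPLC-purified GST-SHP-1 N-SH2 was injected 5 min at 30 µL/min, then dissociation was followed. Blank flow cell subtracted. Equilibrium RU vs domain concentration was fit to a one-site hyperbola for Kd.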

Test [2] has as its target T1, Tyrosine-protein phosphatase non-receptor type 6. Briefly: Concentration required to stimulate SHP-1 enzymatic activity by 50%; not active. The method, boiled down:
(§2)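 SHP-1 activity on p-nitrophenyl phosphate (10 mM) in 50 mM Hepes pH 7.4, 50 mM NaCl, 1 mM EDTA, 1 mM TCEP with 0-500 µM peptide. Enzyme (0.5 µg) added last, 30 min at room temperature, stopped with 1 M NaOH, A405 read. Activity relative to no-peptide enzyme. Duplicates, mean of three independent experiments. Not active: maximal activity ≤0.4 relative to Ros pY2267.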

Test [3] has the same target. Nature of the test: Dissociation constant for the interaction with the GST-N-SH2 domain of SHP-1. The method, boiled down: as §1
Test [4] has the same target. Nature of the test: Concentration required to stimulate SHP-1 enzymatic activity by 50%. The method, boiled down:
as §2

T1 sequence (P29350 whole entry, the tested form may be a part): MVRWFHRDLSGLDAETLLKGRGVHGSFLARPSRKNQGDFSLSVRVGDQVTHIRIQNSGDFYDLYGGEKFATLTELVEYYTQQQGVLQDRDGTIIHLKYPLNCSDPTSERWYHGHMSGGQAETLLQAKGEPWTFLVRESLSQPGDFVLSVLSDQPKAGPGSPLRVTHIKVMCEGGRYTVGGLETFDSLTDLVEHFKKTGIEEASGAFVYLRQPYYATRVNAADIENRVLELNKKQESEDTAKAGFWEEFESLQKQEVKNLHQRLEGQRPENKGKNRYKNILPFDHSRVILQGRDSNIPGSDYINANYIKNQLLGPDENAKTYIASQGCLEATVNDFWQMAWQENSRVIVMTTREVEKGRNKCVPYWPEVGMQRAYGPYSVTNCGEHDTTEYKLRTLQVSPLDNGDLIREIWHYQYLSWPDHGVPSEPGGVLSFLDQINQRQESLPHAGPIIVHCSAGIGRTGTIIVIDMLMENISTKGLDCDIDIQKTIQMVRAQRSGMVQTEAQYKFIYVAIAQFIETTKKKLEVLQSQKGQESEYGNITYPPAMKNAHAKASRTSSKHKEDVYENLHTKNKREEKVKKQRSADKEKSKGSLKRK

What is called Kd is the constant that tells how readily two partners part at equilibrium. Higher therefore signals weaker binding. What is called EC50 is the concentration that produces a half-maximal response. In the case of `CC[C@H](C)[C@H](NC(=O)[C@@H]1Cc2ccccc2CN1C(=O)[C@H](Cc1ccc(OP(=O)(O)O)cc1)NC(=O)[C@H](CC(N)=O)NC(=O)[C@H](CC(C)C)NC(=O)CNC(=O)[C@@H](N)CCC(=O)O)C(=O)N1Cc2ccccc2C[C@H]1C(N)=O` (H-EGLN[pY][Tic]I[Tic]-NH2), the Kd entry in test [1] is “Not Active”. In addition, the half-maximal effective concentration (EC50) entry in test [2] was “Not Active”.
In test [3], `CSCC[C@H](NC(=O)[C@H](Cc1ccc(OP(=O)(O)O)cc1)NC(=O)[C@H](CC(N)=O)NC(=O)[C@H](CC(C)C)NC(=O)CNC(=O)[C@@H](N)CCC(=O)O)C(=O)N[C@H](C(=O)N[C@@H](CC(C)C)C(N)=O)C(C)C` (H-EGLN[pY]MVL-NH2) came in with a Kd of 1.44 µM. The EC50 in test [4] (read-out: EC50) came out at 160 µM.
Consider `CSCC[C@@H]1NC(=O)[C@H](Cc2ccc(OP(=O)(O)O)cc2)NC(=O)[C@@H](NC(=O)[C@H](CC(C)C)NC(=O)CNC(=O)[C@@H](N)CCC(=O)O)CCCCNC(=O)NCC(=O)CC[C@@H](C(=O)N[C@@H](CC(C)C)C(=O)O)NC1=O` (H-EGLK[pY]M[X1]L-OH; linker 4-7 via CO), for which binding in test [3] was put at a Kd of 0.21 µM. Moreover, the EC50 result in test [4] is given as “Not Active”.
Turning to `CCCC[C@H](NC(=O)[C@H](Cc1ccc(OP(=O)(O)O)cc1)NC(=O)[C@H](CC(N)=O)NC(=O)[C@H](CC(C)C)NC(=O)CNC(=O)[C@@H](N)CCC(=O)O)C(=O)N[C@H](C(=O)N[C@@H](Cc1ccccc1)C(N)=O)C(C)C` (H-EGLN[pY][Nle]VF-NH2), the affinity in test [3], expressed as Kd, was 0.23 µM. For the same compound, in test [4] (read-out: EC50), the EC50 came to 60 µM.
Take `CC(C)C[C@H](NC(=O)[C@@H](NC(=O)[C@H](Cc1ccccc1)NC(=O)[C@H](Cc1ccc(OP(=O)(O)O)cc1)NC(=O)[C@H](CC(N)=O)NC(=O)[C@H](CC(C)C)NC(=O)CNC(=O)[C@@H](N)CCC(=O)O)C(C)C)C(N)=O` (H-EGLN[pY]FVL-NH2): the affinity in test [3], expressed as Kd, was 0.69 µM. The EC50 in test [4] (read-out: EC50) was 70 µM.
Taken in the same sequence, the figures for `CC(C)C[C@H](NC(=O)[C@@H](NC(=O)[C@@H](NC(=O)[C@H](Cc1ccc(OP(=O)(O)O)cc1)NC(=O)[C@H](CC(N)=O)NC(=O)[C@H](CC(C)C)NC(=O)CNC(=O)[C@@H](N)CCC(=O)O)C(C)c1ccccc1)C(C)C)C(N)=O` (stereo in doubt; 5a) were 0.24 µM and 50 µM.
Consider `CSCC[C@@H]1NC(=O)[C@H](Cc2ccc(OP(=O)(O)O)cc2)NC(=O)[C@@H](NC(=O)[C@H](CC(C)C)NC(=O)CNC(=O)[C@@H](N)CCC(=O)O)CCCCNC(=O)CC[C@@H](C(=O)N[C@@H](CC(C)C)C(=O)O)NC1=O` (H-EGLK[pY]MEL-OH; lactam 4-7), for which the Kd result in test [1] is reported as “Not Active”. Besides, the EC50 entry in test [2] is reported as “Not Active”.
Compound `CC(C)C[C@H](NC(=O)[C@@H](NC(=O)[C@@H](NC(=O)[C@H](Cc1ccc(OP(=O)(O)O)cc1)NC(=O)[C@H](CC(N)=O)NC(=O)[C@H](CC(C)C)NC(=O)CNC(=O)[C@@H](N)CCC(=O)O)C(O)c1ccccc1)C(C)C)C(N)=O` (stereo partly specified) (H-EGLN[pY][X4]VL-NH2) registered a Kd in test [3] of 1.08 µM. The concentration giving a half-maximal response (EC50) in test [4] (read-out: EC50) was determined as 220 µM.
In the case of `CC(C)C[C@H](NC(=O)[C@@H](NC(=O)[C@H](CCc1ccccc1)NC(=O)[C@H](Cc1ccc(OP(=O)(O)O)cc1)NC(=O)[C@H](CC(N)=O)NC(=O)[C@H](CC(C)C)NC(=O)CNC(=O)[C@@H](N)CCC(=O)O)C(C)C)C(N)=O` (H-EGLN[pY][hPhe]VL-NH2), the dissociation constant (Kd) in test [3] was found to be 0.9 µM. For the same compound, the EC50 in test [4] (read-out: EC50) is 140 µM.
For `CSCC[C@H](NC(=O)[C@H](Cc1ccc(OP(=O)(O)O)cc1)NC(=O)[C@H](CC(N)=O)NC(=O)[C@H](CC(C)C)NC(=O)CNC(=O)[C@@H](N)CCC(=O)O)C(=O)N[C@H](C(=O)N[C@@H](Cc1ccccc1)C(N)=O)C(C)C` (H-EGLN[pY]MVF-NH2), in test [3], binding was put at a Kd of 1 µM. Also, in test [4] (read-out: EC50), the EC50 amounted to 140 µM.
As for `CSCC[C@@H]1NC(=O)[C@H](Cc2ccc(OP(=O)(O)O)cc2)NC(=O)[C@@H](NC(=O)[C@H](CC(C)C)NC(=O)CNC(=O)[C@@H](N)CCC(=O)O)CCCCNC(=O)NCC(=O)C[C@@H](C(=O)N[C@@H](CC(C)C)C(=O)O)NC1=O` (H-EGLK[pY]M[X5]L-OH; linker 4-7 via CO), the Kd in test [3] is 0.11 µM. In addition, the EC50 entry in test [2] was “Not Active”.
For `CC(C)C[C@H](NC(=O)[C@@H](NC(=O)[C@@H](NC(=O)[C@H](Cc1ccc(OP(=O)(O)O)cc1)NC(=O)[C@H](CC(N)=O)NC(=O)[C@H](CC(C)C)NC(=O)CNC(=O)[C@@H](N)CCC(=O)O)C(C)c1ccccc1)C(C)C)C(N)=O` (stereo in doubt; 5b), the Kd in test [3] was 0.16 µM. Besides, in test [4] (read-out: EC50), the EC50 is 220 µM.
The corresponding values for `CSCC[C@H](NC(=O)[C@H](Cc1ccc(OP(=O)(O)O)cc1)NC(=O)[C@H](CC(N)=O)NC(=O)[C@H](CC(C)C)NC(=O)CNC(=O)[C@@H](N)CCC(=O)O)C(=O)N[C@H](C(=O)N[C@H](C(N)=O)C(O)c1ccccc1)C(C)C` (stereo partly specified) (H-EGLN[pY]MV[X4]-NH2) are 0.29 µM and 85 µM.
